From ChEMBL document CHEMBL1154531, “Synthesis and structure-activity studies of novel homomorpholine oxazolidinone antibacterial agents” (Bioorg Med Chem Lett, 2009)
≈ marks a conversion by molar mass, not a printed value.

Assays:
Assay type in all cases: functional
Enterococcus faecalis = assay: Antibacterial activity against Enterococcus faecalis MGH-2 EF1-1 by micro broth method
Outline: (§1)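 Minimum inhibitory concentration determined by broth microdilution and reported in μg/mL.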

Streptococcus pneumoniae = assay: Antibacterial activity against Streptococcus pneumoniae SV1 SP-3 by micro broth method; outline: as §1
Staphylococcus aureus = assay: Antibacterial activity against Staphylococcus aureus UC-76 SA-1 by micro broth method; outline: as §1
Streptococcus pyogenes = assay: Antibacterial activity against Streptococcus pyogenes C-203 by micro broth method; outline: as §1
Escherichia coli = assay: Antibacterial activity against Escherichia coli by transcription-translation assay
Outline: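 Cell-free E. coli coupled in vitro transcription/translation system with a luciferase reporter as read-out.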

| MIC (Enterococcus faecalis) [µg/mL] | MIC (Streptococcus pneumoniae) [µg/mL] | MIC (Staphylococcus aureus) [µg/mL] | MIC (Streptococcus pyogenes) [µg/mL] | IC50 (Escherichia coli) [µM] | SMILES |
| --- | --- | --- | --- | --- | --- |
| 16 (≈ 47.4 µM) | 8 (≈ 23.7 µM) | 16 (≈ 47.4 µM) | 8 (≈ 23.7 µM) | – | CNC(=O)[C@H]1CN(c2ccc(N3CCCOCC3)c(F)c2)C(=O)O1 |
| 32 (≈ 93.2 µM) | 16 (≈ 46.6 µM) | 16 (≈ 46.6 µM) | 8 (≈ 23.3 µM) | – | O=C1O[C@@H](Cn2ccnn2)CN1c1ccc(N2CCCOCC2)cc1 |
| 2 (≈ 5.69 µM) | 2 (≈ 5.69 µM) | 4 (≈ 11.4 µM) | 2 (≈ 5.69 µM) | 2.3 | CC(=O)NC[C@H]1CN(c2ccc(N3CCCOCC3)c(F)c2)C(=O)O1 |
| > 64 | > 64 | > 64 | > 64 | – | O=C1O[C@@H](CO)CN1c1ccc(N2CCCOCC2)cc1 |
| 16 (≈ 49.5 µM) | 16 (≈ 49.5 µM) | 8 (≈ 24.7 µM) | 8 (≈ 24.7 µM) | – | NC(=O)[C@H]1CN(c2ccc(N3CCCOCC3)c(F)c2)C(=O)O1 |
| 32 (≈ 89.1 µM) | 16 (≈ 44.5 µM) | 16 (≈ 44.5 µM) | 16 (≈ 44.5 µM) | 23.4 | NC(=O)[C@H]1CN(c2cc(F)c(N3CCCOCC3)c(F)c2F)C(=O)O1 |
| 64 (≈ 200 µM) | 32 (≈ 100 µM) | 32 (≈ 100 µM) | 32 (≈ 100 µM) | – | CNC(=O)[C@H]1CN(c2ccc(N3CCCOCC3)cc2)C(=O)O1 |
| 64 (≈ 210 µM) | 32 (≈ 105 µM) | 32 (≈ 105 µM) | 64 (≈ 210 µM) | – | NC(=O)[C@H]1CN(c2ccc(N3CCCOCC3)cc2)C(=O)O1 |
| 16 (≈ 45.8 µM) | 16 (≈ 45.8 µM) | 16 (≈ 45.8 µM) | 8 (≈ 22.9 µM) | – | COC(=O)NC[C@H]1CN(c2ccc(N3CCCOCC3)cc2)C(=O)O1 |
| > 64 | > 64 | > 64 | > 64 | – | Cl.NC[C@H]1CN(c2ccc(N3CCCOCC3)c(F)c2)C(=O)O1 |
| 16 (≈ 48 µM) | 8 (≈ 24 µM) | 8 (≈ 24 µM) | 8 (≈ 24 µM) | – | CC(=O)NC[C@H]1CN(c2ccc(N3CCCOCC3)cc2)C(=O)O1 |
| 32 (≈ 81.7 µM) | 16 (≈ 40.9 µM) | 16 (≈ 40.9 µM) | 32 (≈ 81.7 µM) | – | CC(C)(C)OC(=O)NC[C@H]1CN(c2ccc(N3CCCOCC3)cc2)C(=O)O1 |
| 8 (≈ 23.4 µM) | 4 (≈ 11.7 µM) | 4 (≈ 11.7 µM) | 4 (≈ 11.7 µM) | 5.87 | NC(=O)[C@H]1CN(c2cc(F)c(N3CCCOCC3)c(F)c2)C(=O)O1 |

Second part, the molecule before the results:

| SMILES | MIC (Enterococcus faecalis) [µg/mL] | MIC (Streptococcus pneumoniae) [µg/mL] | MIC (Staphylococcus aureus) [µg/mL] | MIC (Streptococcus pyogenes) [µg/mL] | IC50 (Escherichia coli) [µM] |
| --- | --- | --- | --- | --- | --- |
| CNC(=O)[C@H]1CN(c2cc(F)c(N3CCCOCC3)c(F)c2)C(=O)O1 | 8 (≈ 22.5 µM) | 4 (≈ 11.3 µM) | 4 (≈ 11.3 µM) | 4 (≈ 11.3 µM) | 6.37 |
| CC(=O)NC[C@H]1CN(c2cc(F)c(N3CCCOCC3)c(F)c2)C(=O)O1 | 1 (≈ 2.71 µM) | 1 (≈ 2.71 µM) | 2 (≈ 5.41 µM) | 1 (≈ 2.71 µM) | 1.67 |
| COC(=O)NC[C@H]1CN(c2cc(F)c(N3CCCOCC3)c(F)c2)C(=O)O1 | 2 (≈ 5.19 µM) | 1 (≈ 2.59 µM) | 2 (≈ 5.19 µM) | 1 (≈ 2.59 µM) | 1.9 |
| C[Si](C)(C)C#Cc1cn(C[C@H]2CN(c3cc(F)c(N4CCCOCC4)c(F)c3)C(=O)O2)nn1 | > 32 | 4 (≈ 8.41 µM) | > 32 | 2 (≈ 4.21 µM) | – |
| C#Cc1cn(C[C@H]2CN(c3cc(F)c(N4CCCOCC4)c(F)c3)C(=O)O2)nn1 | 2 (≈ 4.96 µM) | 2 (≈ 4.96 µM) | 4 (≈ 9.92 µM) | 2 (≈ 4.96 µM) | – |
| O=C1O[C@@H](CO)CN1c1cc(F)c(N2CCCOCC2)c(F)c1 | 8 (≈ 24.4 µM) | 4 (≈ 12.2 µM) | 4 (≈ 12.2 µM) | 2 (≈ 6.09 µM) | – |
| CC(=O)NC[C@H]1CN(c2cc(F)c(N3CCCOCC3)c(F)c2F)C(=O)O1 | 2 (≈ 5.16 µM) | 1 (≈ 2.58 µM) | 2 (≈ 5.16 µM) | 2 (≈ 5.16 µM) | 3.93 |
| CC(C)(C)OC(=O)NC[C@H]1CN(c2ccc(N3CCCOCC3)c(F)c2)C(=O)O1 | 64 (≈ 156 µM) | 32 (≈ 78.2 µM) | 32 (≈ 78.2 µM) | 32 (≈ 78.2 µM) | – |
| CC(C)(C)OC(=O)NC[C@H]1CN(c2cc(F)c(N3CCCOCC3)c(F)c2)C(=O)O1 | 32 (≈ 74.9 µM) | 16 (≈ 37.4 µM) | 8 (≈ 18.7 µM) | 8 (≈ 18.7 µM) | – |
| CNC(=O)[C@H]1CN(c2cc(F)c(N3CCCOCC3)c(F)c2F)C(=O)O1 | 32 (≈ 85.7 µM) | 16 (≈ 42.9 µM) | 16 (≈ 42.9 µM) | 16 (≈ 42.9 µM) | 18.9 |
| CCC(=O)NC[C@H]1CN(c2cc(F)c(N3CCCOCC3)c(F)c2)C(=O)O1 | 2 (≈ 5.22 µM) | 2 (≈ 5.22 µM) | 2 (≈ 5.22 µM) | 1 (≈ 2.61 µM) | 2.1 |
| O=C1O[C@@H](Cn2ccnn2)CN1c1cc(F)c(N2CCCOCC2)c(F)c1 | 2 (≈ 5.27 µM) | 2 (≈ 5.27 µM) | 2 (≈ 5.27 µM) | 1 (≈ 2.64 µM) | – |
| CC(=O)NC[C@H]1CN(c2ccc(N3CCOCC3)c(F)c2)C(=O)O1 [LINEZOLID] | – | – | – | 2 (≈ 5.93 µM) | – |
